Assay results from ChEMBL document CHEMBL1143895, “Core-modified porphyrins. Part 6: Effects of lipophilicity and core structures on physicochemical and biological properties in vitro” (Bioorg Med Chem, 2008).

Tests used:
[1] = Lipophilicity, log D at pH 7.4; assay type: physicochemical; settings: buffer
Method in brief: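 Shake-flask method: porphyrin dissolved in equal volumes of n-octanol and pH 7.4 phosphate buffer, sonicated 30 min, left to settle 4 h. Each phase measured by UV-vis absorbance and reported as log D7.4.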

[2] = test system: R3230AC; assay: Cytotoxicity in rat R3230AC cells irradiated with 10.8J/cm^2 of water filtered halogen light after 24 hrs by MTT assay; assay type: functional, cell-based; settings: light or radiation study
Method in brief: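 R3230AC rodent mammary adenocarcinoma cells in α-MEM with 10% bovine growth serum, seeded 1.0–1.5×10^4 cells/well and grown 24 h at 37 °C, 5% CO2. Porphyrin in complete medium for 24 h, rinsed with saline, then irradiated 1 h in clear serum-free medium with water-filtered halogen light (400–850 nm, 3 mW/cm², 10.8 J/cm²). Given complete medium, 24 h dark, then MTT vs light-only controls. IC50 from Hill fit; ≥3 experiments in duplicate.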

[3] = test system: R3230AC; assay: Drug uptake in rat R3230AC assessed as intracellular accumulation per cell at 10 uM after 24 hrs; assay type: ADME, cell-based
Method in brief: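 R3230AC cells seeded 2.0–3.0×10^4/well and grown 24 h. Porphyrin from a 2 mM DMSO stock, diluted in complete medium to 10 μM final, 24 h at 37 °C. Monolayer rinsed twice with 0.9% NaCl and lysed in DMSO. Porphyrin fluorescence read and converted through a DMSO standard curve to fmol/cell. Mean with SEM.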

[4] = test system: R3230AC; assay: Cytotoxicity in rat R3230AC cells under dark condition upto 10 uM after 24 hrs by MTT assay; assay type: functional, cell-based
Method in brief: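 Dark toxicity in R3230AC cells, seeded 1.0–1.5×10^4 cells/well and grown 24 h at 37 °C, 5% CO2. Porphyrin up to 10 μM in complete medium for 24 h, rinsed with saline. Cells held 1 h in the dark in clear serum-free medium, then 24 h in complete medium before MTT, read as percent of untreated dark controls.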

[5] = Singlet oxygen generation assessed as DPBF oxidation at 1 uM; assay type: functional
Method in brief: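 DPBF consumption by singlet oxygen from the irradiated porphyrin, with stirring under 3 mW/cm² light. UV absorbance of DPBF read every 2 min up to 10 min, expressed as percent DPBF oxidized.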

| SMILES | logD [1] | Drug uptake [3] [fmol] | IC50 [2] [nM] | Activity [4] | Activity [5] [%] |
| --- | --- | --- | --- | --- | --- |
| O[C@@H]1c2nc(c(-c3ccccc3)c3ccc(s3)c(-c3ccccc3)c3nc(c(-c4ccccc4)c4ccc(s4)c2-c2ccccc2)C=C3)[C@@H]1O | > 2 | 4.5 | 180 | Not toxic | 78 |
| O=S(=O)([O-])c1ccc(-c2c3nc(c(-c4ccc(F)cc4)c4ccc(s4)c(-c4ccc(F)cc4)c4nc(c(-c5ccc(F)cc5)c5ccc2s5)C=C4)C=C3)cc1.[Na+] | 0.8 | 0.3 | 770 | Not toxic | 64 |
| O=C(O)COc1ccc(-c2c3nc(c(-c4ccccc4)c4ccc(s4)c(-c4ccccc4)c4nc(c(-c5ccc(OCC(=O)O)cc5)c5ccc2s5)[C@H](O)[C@@H]4O)C=C3)cc1 | -0.5 | 0.11 | 2570 | Not toxic | 62 |
| O=C(O)COc1ccc(-c2c3nc(c(-c4ccc(F)cc4)c4ccc(s4)c(-c4ccc(F)cc4)c4nc(c(-c5ccc(F)cc5)c5ccc2s5)C=C4)C=C3)cc1 | 1.8 | 0.33 | 380 | Not toxic | 75 |
| O=C(O)COc1ccc(-c2c3nc(c(-c4ccccc4)c4ccc(s4)c(-c4ccccc4)c4nc(c(-c5ccccc5)c5ccc2s5)C=C4)C=C3)cc1 | 1.6 | 0.31 | 260 | Not toxic | 78 |

Further lines, with some results ahead:

| logD [1] | Drug uptake [3] [fmol] | SMILES | IC50 [2] [nM] | Activity [4] | Activity [5] [%] |
| --- | --- | --- | --- | --- | --- |
| > 2 | 0.46 | CC(C)(C)c1ccc(-c2c3nc(c(-c4ccc(OCC(=O)O)cc4)c4ccc(s4)c(-c4ccccc4)c4nc(c(-c5ccccc5)c5ccc2s5)C=C4)C=C3)cc1 | 590 | Not toxic | 75 |
| 0.1 | 0.59 | O=C(O)COc1ccc(-c2c3nc(c(-c4ccccc4)c4ccc(s4)c(-c4ccccc4)c4nc(c(-c5ccc(OCC(=O)O)cc5)c5ccc2s5)C=C4)C=C3)cc1 | 130 | Not toxic | 68 |
| 0.8 | 0.16 | O=C(O)COc1c(OCC(=O)O)c2cc3nc(c(-c4ccccc4)c4ccc([nH]4)c(-c4ccccc4)c4nc(cc1s2)C=C4)C=C3 [THIAPORPHYRIN] | 2280 | Not toxic | 48 |
